# ChEMBL document CHEMBL3808334, “Synthesis and in vitro evaluation of novel triazine analogues as anticancer agents and their interaction studies with bovine serum albumin” (Eur J Med Chem, 2016)
# Tests used:
# Type in all cases: functional
# [1] = Growth inhibition of human HCT116 cells assessed as cell growth at 10 uM incubated for 48 hrs by sulforhodamine B assay; details: HCT-116, 48 h, read-out: Activity
# Summary of the method: (§1)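 Primary screen at one dose (10 µM) across 60 human cancer cell lines. Readout was growth percent relative to untreated control and time-zero.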
# HT-29 = assay: Growth inhibition of human HT-29 cells assessed as cell growth at 10^-4 M incubated for 48 hrs by sulforhodamine B assay; details: HT-29, 48 h, read-out: Activity
# M14 [2] = assay: Growth inhibition of human M14 cells incubated for 48 hrs by sulforhodamine B assay; details: M14, 48 h
# Summary of the method: (§2)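 Cells were plated at 5,000–40,000 per well according to doubling time and preincubated 24 h at 37 °C in 5% CO2; time-zero plates were then TCA-fixed. Five concentrations (10-fold or ½-log dilutions, DMSO stock) were incubated 48 h. Cells were TCA-fixed, stained with 0.4% SRB and read at 515 nm. GI50 was taken where [(Ti−Tz)/(C−Tz)]×100 = 50.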
# [3] = Growth inhibition of human HOP92 cells assessed as cell growth at 10^-6 M incubated for 48 hrs by sulforhodamine B assay; details: HOP-92, 48 h, read-out: Activity
# KM12 [4] = assay: Growth inhibition of human KM12 cells assessed as cell growth at 10^-8 M incubated for 48 hrs by sulforhodamine B assay; details: KM12, 48 h, read-out: Activity
# MDA-MB-435 [5] = assay: Growth inhibition of human MDA-MB-435 cells assessed as cell growth at 10^-6 M incubated for 48 hrs by sulforhodamine B assay; details: MDA-MB-435, 48 h, read-out: Activity
# NCI-H226 [6] = assay: Growth inhibition of human NCI-H226 cells assessed as cell growth at 10^-8 M incubated for 48 hrs by sulforhodamine B assay; details: NCI-H226, 48 h, read-out: Activity
# [7] = Growth inhibition of human SW620 cells assessed as cell growth at 10 uM incubated for 48 hrs by sulforhodamine B assay; details: SW-620, 48 h, read-out: Activity
# [8] = Growth inhibition of human HCT116 cells assessed as cell growth at 10^-6 M incubated for 48 hrs by sulforhodamine B assay; details: HCT-116, 48 h, read-out: Activity
# Summary of the method: (§3)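 Cells seeded at 5,000–40,000/well according to doubling time and preincubated 24 h at 37 °C, 5% CO2. Time-zero plates were TCA-fixed. DMSO concentrate was diluted in medium with 50 µg/ml gentamicin to give five concentrations (10-fold or ½ log steps), then exposed 48 h. Cells were TCA-fixed, stained with 0.4% SRB and read at 515 nm. Percent growth was taken against time-zero and control; GI50, TGI and LC50 derived.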
# [9] = Growth inhibition of human SW620 cells assessed as cell growth at 10^-5 M incubated for 48 hrs by sulforhodamine B assay; details: SW-620, 48 h, read-out: Activity
# NCI-H460 [10] = assay: Growth inhibition of human NCI-H460 cells assessed as cell growth at 10^-5 M incubated for 48 hrs by sulforhodamine B assay; details: NCI-H460, 48 h, read-out: Activity
# [11] = Growth inhibition of human SW620 cells assessed as cell growth at 10^-4 M incubated for 48 hrs by sulforhodamine B assay; details: SW-620, 48 h, read-out: Activity
# [12] = Growth inhibition of human DU145 cells incubated for 48 hrs by sulforhodamine B assay; details: DU-145, 48 h; for CC50: read-out: pLC50 (the source's name) (converted); summary of the method: as §3
# M14 [13] = assay: Growth inhibition of human M14 cells assessed as cell growth at 10^-8 M incubated for 48 hrs by sulforhodamine B assay; details: M14, 48 h, read-out: Activity
# A549 = assay: Growth inhibition of human A549/ATCC cells assessed as cell growth at 10^-4 M incubated for 48 hrs by sulforhodamine B assay; details: A549, 48 h, read-out: Activity
# [14] = Growth inhibition of human TK10 cells assessed as cell growth at 10^-6 M incubated for 48 hrs by sulforhodamine B assay; details: TK-10, 48 h, read-out: Activity
# KM12 [15] = assay: Growth inhibition of human KM12 cells incubated for 48 hrs by sulforhodamine B assay; details: KM12, 48 h; summary of the method: as §2
# Malme-3M = assay: Growth inhibition of human MALME-3M cells assessed as cell growth at 10^-4 M incubated for 48 hrs by sulforhodamine B assay; details: read-out: Activity
# MDA-MB-231 = assay: Growth inhibition of human MDA-MB-231 cells assessed as cell growth at 10^-7 M incubated for 48 hrs by sulforhodamine B assay; details: MDA-MB-231, 48 h, read-out: Activity
# [16] = Growth inhibition of human DU145 cells assessed as cell growth at 10 uM incubated for 48 hrs by sulforhodamine B assay; details: DU-145, 48 h, read-out: Activity; summary of the method: as §1
# SK-MEL-5 = assay: Growth inhibition of human SK-MEL-5 cells assessed as cell growth at 10 uM incubated for 48 hrs by sulforhodamine B assay; details: SK-MEL-5, 48 h, read-out: Activity
# NCI-H322M = assay: Growth inhibition of human NCI-H322M cells assessed as cell growth at 10^-7 M incubated for 48 hrs by sulforhodamine B assay; details: read-out: Activity
# NCI-H226 [17] = assay: Growth inhibition of human NCI-H226 cells assessed as cell growth at 10 uM incubated for 48 hrs by sulforhodamine B assay; details: NCI-H226, 48 h, read-out: Activity
# MDA-MB-468 = assay: Growth inhibition of human MDA-MB-468 cells assessed as cell growth at 10 uM incubated for 48 hrs by sulforhodamine B assay; details: MDA-MB-468, 48 h, read-out: Activity
# U-251 = assay: Growth inhibition of human U251 cells incubated for 48 hrs by sulforhodamine B assay; details: U-251, 48 h; summary of the method: as §2
# MDA-MB-435 [18] = assay: Growth inhibition of human MDA-MB-435 cells incubated for 48 hrs by sulforhodamine B assay; details: MDA-MB-435, 48 h; summary of the method: as §2
# NCI-H460 [19] = assay: Growth inhibition of human NCI-H460 cells assessed as cell growth at 10^-4 M incubated for 48 hrs by sulforhodamine B assay; details: NCI-H460, 48 h, read-out: Activity
# [20] = Growth inhibition of human Caki1 cells assessed as cell growth at 10^-5 M incubated for 48 hrs by sulforhodamine B assay; details: CAKI-1, 48 h, read-out: Activity; summary of the method: as §3
# [21] = read-out: LC50 (the source's name)
# [22] = read-out: pLC50 (the source's name) (converted)
structure (smiles),measurement,setting,value
c1ccc(-c2nc(Nc3ccc(-c4nc5ccccc5[nH]4)cc3)nc(N3CCOCC3)n2)cc1,growth at 10 µM,[1],-81.5%
same,growth at 100 µM,HT-29,-76%
same,GI50,M14 [2]; read-out: GI50,1.34 µM
same,CC50,M14 [2]; [21],6.3 µM
same,TGI,M14 [2]; read-out: TGI,2.9 µM
same,GI50,M14 [2]; read-out: pGI50 (converted),1.35 µM
same,CC50,M14 [2]; [22],6.31 µM
same,TGI,M14 [2]; read-out: pTGI (converted),2.88 µM
same,growth at 1 µM,[3],70%
same,growth at 0.01 µM,KM12 [4],98%
same,growth at 1 µM,MDA-MB-435 [5],96%
same,growth at 0.01 µM,NCI-H226 [6],107%
same,growth at 10 µM,[7],-82.9%
same,growth at 1 µM,[8],16%
same,growth at 10 µM,[9],-77%
same,growth at 10 µM,NCI-H460 [10],-70%
same,growth at 100 µM,[11],-84%
same,LC50 (50% net cell kill),[12],5.12 µM
same,GI50,[12]; read-out: GI50,1.21 µM
same,TGI,[12]; read-out: TGI,2.49 µM
same,GI50,[12]; read-out: pGI50 (converted),1.2 µM
same,CC50,[12],5.13 µM
same,TGI,[12]; read-out: pTGI (converted),2.51 µM
same,growth at 0.01 µM,M14 [13],102%
same,growth at 100 µM,A549,-64%
same,growth at 1 µM,[14],119%
same,GI50,KM12 [15]; read-out: GI50,1.62 µM
same,CC50,KM12 [15]; [21],6.3 µM
same,TGI,KM12 [15]; read-out: TGI,3.19 µM
same,GI50,KM12 [15]; read-out: pGI50 (converted),1.62 µM
same,CC50,KM12 [15]; [22],6.31 µM
same,TGI,KM12 [15]; read-out: pTGI (converted),3.16 µM
same,growth at 100 µM,Malme-3M,-54%
same,growth at 0.1 µM,MDA-MB-231,86%
same,growth at 10 µM,[16],-27.8%
same,growth at 10 µM,SK-MEL-5,-95.4%
same,growth at 0.1 µM,NCI-H322M,101%
same,growth at 10 µM,NCI-H226 [17],-19.3%
same,growth at 10 µM,MDA-MB-468,-62.7%
same,GI50,U-251; read-out: GI50,0.535 µM
same,CC50,U-251; [21],4.89 µM
same,TGI,U-251; read-out: TGI,1.76 µM
same,GI50,U-251; read-out: pGI50 (converted),0.537 µM
same,CC50,U-251; [22],4.9 µM
same,TGI,U-251; read-out: pTGI (converted),1.78 µM
same,GI50,MDA-MB-435 [18]; read-out: GI50,1.76 µM
same,CC50,MDA-MB-435 [18]; [21],6.11 µM
same,TGI,MDA-MB-435 [18]; read-out: TGI,3.28 µM
same,GI50,MDA-MB-435 [18]; read-out: pGI50 (converted),1.78 µM
same,CC50,MDA-MB-435 [18]; [22],6.17 µM
same,TGI,MDA-MB-435 [18]; read-out: pTGI (converted),3.31 µM
same,growth at 100 µM,NCI-H460 [19],-78%
same,growth at 10 µM,[20],-100%
Fc1ccc(-c2nc(Nc3ccc(-c4nc5ccccc5[nH]4)cc3)nc(N3CCOCC3)n2)cc1,growth at 10 µM,[1],4.8%
same,growth at 100 µM,HT-29,-43%
same,GI50,M14 [2]; read-out: GI50,1.94 µM
same,CC50,M14 [2]; [21],8.37 µM
same,TGI,M14 [2]; read-out: TGI,4.03 µM
same,GI50,M14 [2]; read-out: pGI50 (converted),1.95 µM
same,CC50,M14 [2]; [22],8.32 µM
same,TGI,M14 [2]; read-out: pTGI (converted),4.07 µM
same,growth at 1 µM,[3],90%
same,growth at 0.01 µM,KM12 [4],95%
same,growth at 1 µM,MDA-MB-435 [5],95%
same,growth at 0.01 µM,NCI-H226 [6],100%
same,growth at 10 µM,[7],3.57%
same,growth at 1 µM,[8],102%
same,growth at 10 µM,[9],-47%
same,growth at 10 µM,NCI-H460 [10],-22%
same,growth at 100 µM,[11],-44%
same,LC50 (50% net cell kill),[12],> 100 µM
same,GI50,[12]; read-out: GI50,4.53 µM
same,TGI,[12]; read-out: TGI,> 100 µM
same,GI50,[12]; read-out: pGI50 (converted),4.57 µM
same,CC50,[12],> 100 µM
same,TGI,[12]; read-out: pTGI (converted),> 100 µM
same,growth at 0.01 µM,M14 [13],97%
same,growth at 1 µM,[14],100%
same,GI50,KM12 [15]; read-out: GI50,2.06 µM
same,CC50,KM12 [15]; [21],> 100 µM
same,TGI,KM12 [15]; read-out: TGI,5.69 µM
same,GI50,KM12 [15]; read-out: pGI50 (converted),2.04 µM
same,CC50,KM12 [15]; [22],> 100 µM
same,TGI,KM12 [15]; read-out: pTGI (converted),5.62 µM
same,growth at 100 µM,Malme-3M,-58%
same,growth at 0.1 µM,MDA-MB-231,86%
same,growth at 10 µM,[16],38.5%
same,growth at 10 µM,SK-MEL-5,-90.7%
same,growth at 0.1 µM,NCI-H322M,102%
same,growth at 10 µM,NCI-H226 [17],17.1%
same,growth at 10 µM,MDA-MB-468,-1.23%
same,GI50,U-251; read-out: GI50,2.04 µM
same,CC50,U-251; [21],> 100 µM
same,TGI,U-251; read-out: TGI,13.6 µM
same,GI50,U-251; read-out: pGI50 (converted),2.04 µM
same,CC50,U-251; [22],> 100 µM
same,TGI,U-251; read-out: pTGI (converted),13.5 µM
same,GI50,MDA-MB-435 [18]; read-out: GI50,1.94 µM
same,TGI,MDA-MB-435 [18]; read-out: TGI,4.04 µM
same,GI50,MDA-MB-435 [18]; read-out: pGI50 (converted),1.95 µM
same,TGI,MDA-MB-435 [18]; read-out: pTGI (converted),4.07 µM
same,growth at 100 µM,NCI-H460 [19],-39%
same,growth at 10 µM,[20],-37%
